Where two headings read alike, the source gives them in different places.
Key:
[1] = tested on: Theileria equi; test: In vitro growth inhibitory assay of Theileria equi in MASP culture; assay type: cell-based; conditions: for in vitro growth inhibition versus control well: p < 0.05; for morphological changes observed in treated parasites: in vitro treatment, at 96 h, Giemsa-stained smears; for IC50: read-out: IC50 value for growth inhibition of T. equi
How it was run: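 T. equi-infected horse RBCs from MASP culture, diluted to 1% parasitaemia with uninfected ELISA-negative horse RBCs. Medium: M199 with 40% equine serum, antibiotics and 200 μM hypoxanthine. Test compounds at 1–200 μM or 125–1000 nM, triplicate wells, 96 h at 37 °C under 5% CO2/3% O2; drug medium renewed every 24 h. Percent parasitaemia followed over time; IC50 by curve fitting; two-way ANOVA with Bonferroni (p < 0.05).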

[2] = tested on: Theileria equi; test: Viability test; assay type: cell-based
How it was run: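 After 96 h exposure in the growth assay, treated or untreated infected RBCs were moved into drug-free complete medium with fresh uninfected horse RBCs. Cultured a further 72 h at 37 °C under micro-aerophilic gas, with medium replaced every 24 h. Parasite recrudescence/viability was scored on Giemsa-stained blood smears.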

[3] = tested on: horse RBCs; test: In vitro haemolytic assay; assay type: cell-based
[4] = In vitro cytotoxicity assay; assay type: cell-based, horse; conditions: horse, PHA-stimulated horse PBMCs
[5] = tested on: horse PBMCs; test: In vitro cytotoxicity assay; assay type: cell-based
[6] = 48 h, 72 h and 96 h, 250 nM–1000 nM

SMILES	in vitro growth inhibition versus control well ([1]; 24 h, 750 and 1000 nM)	in vitro growth inhibition versus control well [1, 6]	morphological changes observed in treated parasites [1]	IC50 ([1]; 96 h of culture) [µM]	parasite multiplication in the viability test ([2]; after 96 h treatment with 500 nM–1000 nM)	haemolytic activity on horse RBCs ([3]; highest concentration of 2000 μM)	in vitro growth inhibition versus control well ([1]; 24 h, 100 μM and 200 μM)	in vitro growth inhibition versus control well ([1]; 48 h, 72 h and 96 h, 5 μM–200 μM)	IC50 ([1]; Theileria equi, 96 h) [µM]	parasite multiplication in the viability test ([2]; after 96 h treatment with 50 μM–200 μM)	CC50 at 24 h [4] [µM]	Specific selective index (SSI) with respect to host's PBMC ([5]; CC50 on horse PBMCs / IC50 on T. equi)	cytotoxicity to horse PBMCs ([5]; highest concentration 1000 μM, 24 h)	haemolytic activity on horse RBCs ([3]; 10 μM–2000 μM, 90 min) [%]	Specific selective index (SSI) with respect to host's RBC ([3]; CC50 on horse RBCs / IC50 on T. equi)	in vitro growth inhibition versus control well ([1]; 24 h, 500, 750 and 1000 nM)	parasite multiplication in the viability test ([2]; after 96 h treatment with 750 nM and 1000 nM)
CCCCCCCCCCCC[N+](C)(C)C.[Br-] [DDTAB, dodecyl trimethyl ammonium bromide]	significant difference	significant (p < 0.05) growth inhibition	devoid of internal structures, showing pycnotic and degenerative appearances	0.47	failed to multiply further	more											
C[N+](C)(C)CCCCCCCCCC[N+](C)(C)C [DMB, Decamethonium bromide]			devoid of internal structures, showing pycnotic and degenerative appearances				significant difference	significant (p < 0.05) growth inhibition	14	failed to multiply further	7200	514.50	less than 10%	< 3	16035.38		
CCCCCCCCCC[N+](C)(C)C.[Br-] [DTAB, Decyl trimethyl ammonium bromide]		significant (p < 0.05) growth inhibition	devoid of internal structures, showing pycnotic and degenerative appearances	0.558										< 3		significant difference	failed to multiply further
